High-throughput results from PubChem BioAssay.
FAK inh = FAK (human) kinase inhibition. Q05397. inhibition, %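 (tested at 7 µM)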. 0.84% of 97,000 active. biochemical FAK kinase activity assay; in the data active = inhibition above about 19%;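 note: 0% = DMSO and 100% = reference compound high control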
Target sequence (Q05397 whole entry, looked up): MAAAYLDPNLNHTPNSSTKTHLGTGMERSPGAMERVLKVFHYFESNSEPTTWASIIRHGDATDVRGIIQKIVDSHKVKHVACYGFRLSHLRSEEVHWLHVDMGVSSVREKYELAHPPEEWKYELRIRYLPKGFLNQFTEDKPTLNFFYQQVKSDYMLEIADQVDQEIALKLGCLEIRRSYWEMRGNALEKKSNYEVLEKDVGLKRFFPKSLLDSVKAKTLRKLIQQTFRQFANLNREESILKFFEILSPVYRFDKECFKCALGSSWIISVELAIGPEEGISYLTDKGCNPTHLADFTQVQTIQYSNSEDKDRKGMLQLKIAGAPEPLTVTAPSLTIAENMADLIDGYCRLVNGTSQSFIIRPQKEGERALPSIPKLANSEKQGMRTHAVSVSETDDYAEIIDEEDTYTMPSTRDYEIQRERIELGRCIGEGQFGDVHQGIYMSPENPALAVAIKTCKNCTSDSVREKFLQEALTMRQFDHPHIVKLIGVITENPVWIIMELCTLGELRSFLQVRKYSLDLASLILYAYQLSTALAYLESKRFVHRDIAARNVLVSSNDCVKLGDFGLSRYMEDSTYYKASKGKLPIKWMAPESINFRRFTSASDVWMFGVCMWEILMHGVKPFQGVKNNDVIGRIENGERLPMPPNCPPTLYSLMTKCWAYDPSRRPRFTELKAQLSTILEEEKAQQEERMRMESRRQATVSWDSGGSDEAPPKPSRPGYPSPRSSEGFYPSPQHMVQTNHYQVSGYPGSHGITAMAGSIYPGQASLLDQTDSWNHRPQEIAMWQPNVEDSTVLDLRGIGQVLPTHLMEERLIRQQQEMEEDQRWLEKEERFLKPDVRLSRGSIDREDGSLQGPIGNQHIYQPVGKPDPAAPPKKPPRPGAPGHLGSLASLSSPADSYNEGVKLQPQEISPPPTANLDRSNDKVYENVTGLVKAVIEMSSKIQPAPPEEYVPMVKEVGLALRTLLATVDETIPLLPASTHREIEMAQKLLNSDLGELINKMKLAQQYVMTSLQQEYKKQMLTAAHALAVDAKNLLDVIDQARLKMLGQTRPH
Candida biofilm = kills Candida albicans biofilms; inhibition, % at 6 µM; C. albicans biofilm + clotrimazole, Alamar Blue; 0.14% of 85,000 active;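 active = inhibition above 20%; inactive = inhibition below 20%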;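 note: preformed 24 hr biofilms exposed to compound for 48 hr; 0% = biofilm without compound and 100% = blank killed by clotrimazole plus chlorhexidine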
PTK2B oligo ant = blocks oligomerization of human Pyk2 in cells | Q14289 | Q293 cells, Pyk2 FERM NanoBiT luminescence; stronger effect = lower value | z-score (the deposit names both 25 µM and 10 µM) | 0.83% of 99,000 active | AID 1347419;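 active = Z-score of -3 or lower, scaled per plate to the spread of control and sample wells; inactive = z-score above -3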;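 note: negative z-score means lost luminescence so less FERM oligomerization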
Ecoli tolC = E. coli tolC mutant growth inhibition; growth inhibition, % at 10 µM (by protocol); E. coli BW25113 tolC mutant growth, OD615; 2.2% of 65,000 active;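 active = growth inhibition at or above a cutoff equal to the mean over every tested compound plus 3 SD, cut at about 60% in these data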;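 note: growth measured after 20 h incubation at 37 °C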
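Signal: optical density read at 615 nm; Assay system: E. coli ΔtolC::kan strain BW25113; Times: 20 h incubation with compound, 37 °C; Dosing: 10 µM final, single dose.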
PostGolgi ctrl = inhibits growth of the yeast control strain. efflux-deficient yeast background strain, growth absorbance A615, 16 h. inhibition, % at 10 µM. 5% of 98,000 active
PostGolgi yeast = growth inhibition of a yeast mutant, post-Golgi transport screen. 0.9% of 98,000 active. post-Golgi transport phenotypic cell assay. inhibition, % at 10 µM. AID 739;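 note: yeast cells grown in 1536-well plates; yeast grown about 18 h at 30C before absorbance read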
* = called active by the depositor; nt = not tested or not shown. This is a sample that favours compounds with a hit; in the whole collection about 6.9% have one here. Cut-off read from the data, not from the text of the source, unless noted: active = inhibition above about 30%; inactive = the rest.

SMILES	FAK inh	Candida biofilm	PTK2B oligo ant	Ecoli tolC	PostGolgi ctrl	PostGolgi yeast
Cc1cc(C)cc(-n2nnc(C(=O)NCc3ccc4c(c3)OCO4)c2N)c1	1	4	-1.7	44	31*	-3
Cn1c(SCC(=O)N2c3ccccc3Sc3ccc(Cl)cc32)nnc1-c1ccco1	nt	nt	-2	65*	60*	53*
O=C(CN(Cc1ccco1)C(=O)c1cc(=O)[nH]c2ccccc12)Nc1ccccc1C(F)(F)F	-4	4	-0.27	10	-4	5
COc1ccccc1CNc1n[nH]c(NCc2ccccc2OC)n1	-2	-3	0.09	21	1	-1
CN(C)C(=O)c1cn(-c2ccccc2)nc1-c1cccs1	-1	-4	-0.32	nt	3	-8
CC12CC(c3ccccc3O1)C(C(=O)NCc1ccccc1)C(=O)N2 (stereo unspecified)	2	10	-0.38	-8	10	35*
O=C(Nc1nc2c(Cl)ccc(Cl)c2s1)c1ccco1	-8	7	nt	4	27	3
Cc1ccc(S(=O)(=O)N(CC(=O)Nc2cccc([N+](=O)[O-])c2)C2CCCCC2)cc1	2	nt	-1.4	nt	35*	-8
Cc1ccccc1NC(=O)C1CCCN(S(=O)(=O)c2cccc3cccnc23)C1 (stereo unspecified)	-11	18	nt	7	31*	-6
CCc1ccc2nc(SCC(=O)N3CCCCC3)c(C#N)cc2c1	9	6	-1.6	nt	nt	nt
Cc1oc(-c2ccccc2)cc1C(=O)Nc1ccc2ccccc2c1	-6	5	0.39	nt	0	0
O/N=C(\c1ccc(Cl)cc1Cl)c1ncc(C(F)(F)F)cc1Cl	2	-1	-1.3	nt	59*	0
CC(C)(C)C(=O)CC1(O)C(=O)N(Cc2ccc(Cl)cc2)c2ccccc21 (stereo unspecified)	-4	1	0.2	nt	17	-6
CC(=O)OCC(=O)c1ccc2ccn(C(C)=O)c2c1	-5	7	1.1	-14	2	-8
C=CCOc1cccc(C2/C(=C(/O)c3ccc(Cl)cc3)C(=O)C(=O)N2CCN2CCOCC2)c1 (stereo unspecified)	-2	7	0.62	15	3	-4
COc1ccccc1/C=C1\SC(=S)N(Nc2nc(C)cc(C)n2)C1=O	2	nt	-3.8*	nt	0	8
COc1ccc(-c2nnc3sc(COc4ccccc4)nn23)cc1	nt	4	-0.76	22	20	4
O=c1c2ccccc2nc(SCc2nnc(-c3ccccc3)o2)n1-c1ccc(F)cc1F	6	5	-2.4	28	31*	0
COc1cc(OC)cc(-c2nc3ccccc3c(=O)o2)c1	-1	9	-2.1	nt	nt	nt
O=C(CSc1nnnn1C1CCCCC1)Nc1cccc(NC(=O)c2ccco2)c1	nt	3	-1.1	73*	16	-8
O=C(N/N=C/c1ccc([N+](=O)[O-])s1)c1cccc(Br)c1	21*	-1	-0.18	nt	nt	nt
CCOC(=O)C1CCN(C(c2cc3c(C)ccc(C)c3[nH]c2=O)c2nnnn2C2CCCCC2)CC1 (stereo unspecified)	6	nt	-0.17	35	30*	5
CCOC(=O)N1CCN(Cc2nc3c(c(=O)n(C)c(=O)n3C)n2CCC(C)C)CC1	-3	15	nt	-8	-7	3
N#Cc1cc2ccccc2nc1SCC(=O)Nc1ccc(S(=O)(=O)N2CCCC2)cc1	-7	nt	-1.2	19	1	-13
O=C(CCCN1C(=O)c2ccccc2C1=O)Nc1sc2c(c1C(=O)NCc1ccco1)CCC2	7	6	-1.7	15	16	-14
SMILES	FAK inh	Candida biofilm	PTK2B oligo ant	Ecoli tolC	PostGolgi ctrl	PostGolgi yeast
CC(C)CCNC(=O)C(c1ccco1)N(Cc1cccs1)C(=O)Cn1nnc2ccccc21 (stereo unspecified)	nt	4	-3.1*	56	-4	-14
O=C(CSc1nccn1-c1ccccc1)c1ccc(Br)cc1	7	nt	-0.85	nt	-1	14
CCOC(=O)C1CCCN(CC(=O)Nc2c(C(=O)OC)[nH]c3ccc(Br)cc23)C1 (stereo unspecified)	-6	6	0.82	58	56*	1
Cc1ccc(SC/C(O)=C(\C#N)c2nc3ccccc3n2C)cc1	0	1	-0.81	3	37*	-2
Cc1cc(NC(=O)CSc2nnc(CNc3ccc(F)cc3)n2C2CCCCC2)no1	-1	14	-0.34	11	-10	-2
CCn1c(SCC(=O)Nc2nc3ccc(C)cc3s2)nc2c(c1=O)SC(C)C2 (stereo unspecified)	4	4	-3.6*	37	84*	13
O=C(Nc1ccc2c(c1)C(=O)N(CC1CCCO1)C2=O)c1cccc(Br)c1 (stereo unspecified)	1	6	-3.1*	nt	15	0
CCS(=O)(=O)N1CCN(C(=O)c2cc(OC)cc(OC)c2)CC1	-2	4	0.02	8	31*	2
OC(c1ccc(Cl)cc1Cl)C(Cc1cccnc1)n1cncn1 (stereo unspecified)	-1	nt	0.07	-1	11	45*
Cc1ccc(NC(=O)CS(=O)CC(=O)N(CC(=O)NC2CCCC2)c2cc(C)ccc2C)cc1 (stereo unspecified)	-1	6	-0.27	7	6	2
Cc1cc(C)nc(NN2C(=O)/C(=C/c3ccc(O)cc3)SC2=S)n1	1	nt	-3.5*	nt	3	-1
Cc1ccc(CNc2cc(-c3nn4c(C)nnc4s3)ccc2C)s1	4	-2	-0.32	7	32*	8
CC1CN(CC(O)COc2ccc(C(C)C)cc2)CC(C)O1 (stereo unspecified)	-1	6	-0.52	18	22	59*
C/C(=N/NS(=O)(=O)c1ccc(Br)cc1)c1ccc(NC(=O)c2ccc(C)o2)cc1	-6	nt	0.45	nt	41*	3
CC1(C)Cc2nc3sc(C(=O)NCCO)c(N)c3cc2CO1	-3	-1	0.97	nt	nt	nt
Cc1ccc(NC(=O)NCCN2C(=O)C3C4C=CC(C4)C3C2=O)cc1 (stereo unspecified)	2	10	nt	-16	4	1
O=C(NO)c1ccc(C(=O)N(C2CCCCC2)C2CCCCC2)cc1	-2	7	-0.27	17	96*	102*
O=C(CSc1nccn1-c1ncc(C(F)(F)F)cc1Cl)c1ccc(Cl)cc1	8	nt	0.61	nt	32*	3
COC(=O)c1cc(=O)n(C2CC2)c(=NC2CC2)s1	13	nt	0.51	-2	12	12
CCn1c2ccccc2c2nnc(SCc3ccccc3)nc21	nt	7	nt	73*	61*	6
COc1cccc(-c2nc(N3CCC(C)CC3)c3ccccc3n2)c1O	6	nt	-0.41	13	72*	0
COC(=O)c1ccc(C(c2c(N)n(CC(C)C)c(=O)[nH]c2=O)N2CCN(c3ccccc3)CC2)cc1 (stereo unspecified)	3	9	-0.59	3	35*	-17
O=S(=O)(Nc1cccc(-c2nc3cccnc3s2)c1)c1ccc2c(c1)OCCO2	-8	0	nt	17	80*	30*
CCN(CC)S(=O)(=O)c1ccc(C(=O)Nc2ccc3c(c2)OCCO3)cc1	nt	1	-1.1	18	-4	-5
CCC(=O)N1CCN(c2ccc(Cl)cc2NC(=O)c2ccc3c(c2)OCCO3)CC1	2	11	-1.1	10	47*	-2
